Our source for the Activity, IC50 and Ki values is ChEMBL document CHEMBL1137306, “Evaluation of 3-carboxy-4(1H)-quinolones as inhibitors of human protein kinase CK2” (J Med Chem, 2006).

The target in test [1] is T1, Casein kinase II (Homo sapiens) (UniProt P67870+P68400+P19784). The experiment in a line: Residual activity of human CK2 at 30 uM. Format: protein-complex assay.
Test [2] addresses T2, Casein kinase II (Homo sapiens, UniProt P19784+P67870+P68400). The experiment in a line: Inhibition of human CK2. It counts as protein-complex assay.
Test [3] has as its target Dual specificity tyrosine-phosphorylation-regulated kinase 1A (Homo sapiens) (UniProt Q13627). Put plainly: Residual activity of DYRK1a at 10 uM in presence of 100 uM ATP relative to control.
The target of test [4] is Tyrosine-protein kinase Lck (Homo sapiens) (UniProt P06239). Put plainly: Residual activity of p56LCK at 10 uM in presence of 100 uM ATP relative to control.
Chain of Tyrosine-protein kinase Lck (Homo sapiens) (P06239 2-509 limits assumed): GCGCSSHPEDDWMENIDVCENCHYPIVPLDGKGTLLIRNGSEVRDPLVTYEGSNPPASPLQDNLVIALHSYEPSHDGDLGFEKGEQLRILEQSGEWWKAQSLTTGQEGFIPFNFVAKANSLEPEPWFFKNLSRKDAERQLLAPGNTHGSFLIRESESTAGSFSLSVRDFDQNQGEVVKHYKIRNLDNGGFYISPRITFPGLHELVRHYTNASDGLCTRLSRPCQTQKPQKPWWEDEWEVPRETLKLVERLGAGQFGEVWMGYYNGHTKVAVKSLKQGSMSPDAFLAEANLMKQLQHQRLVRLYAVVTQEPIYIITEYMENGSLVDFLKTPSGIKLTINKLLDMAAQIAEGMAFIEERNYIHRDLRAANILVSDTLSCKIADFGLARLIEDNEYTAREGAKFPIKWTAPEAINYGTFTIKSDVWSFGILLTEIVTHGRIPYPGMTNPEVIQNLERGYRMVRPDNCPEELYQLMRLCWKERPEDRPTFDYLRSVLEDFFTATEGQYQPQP
Test [5] deals with T1, Casein kinase II (Homo sapiens). Put plainly: Residual activity of CK2 at 10 uM in presence of 100 uM ATP relative to control. Format: protein-complex assay.
In test [6] the target is Rho-associated protein kinase 1 (Homo sapiens) (UniProt Q13464). Put plainly: Residual activity of ROCK1 at 10 uM in presence of 100 uM ATP relative to control.
Chain of Rho-associated protein kinase 1 (Homo sapiens) (Q13464 2-1354 limits assumed): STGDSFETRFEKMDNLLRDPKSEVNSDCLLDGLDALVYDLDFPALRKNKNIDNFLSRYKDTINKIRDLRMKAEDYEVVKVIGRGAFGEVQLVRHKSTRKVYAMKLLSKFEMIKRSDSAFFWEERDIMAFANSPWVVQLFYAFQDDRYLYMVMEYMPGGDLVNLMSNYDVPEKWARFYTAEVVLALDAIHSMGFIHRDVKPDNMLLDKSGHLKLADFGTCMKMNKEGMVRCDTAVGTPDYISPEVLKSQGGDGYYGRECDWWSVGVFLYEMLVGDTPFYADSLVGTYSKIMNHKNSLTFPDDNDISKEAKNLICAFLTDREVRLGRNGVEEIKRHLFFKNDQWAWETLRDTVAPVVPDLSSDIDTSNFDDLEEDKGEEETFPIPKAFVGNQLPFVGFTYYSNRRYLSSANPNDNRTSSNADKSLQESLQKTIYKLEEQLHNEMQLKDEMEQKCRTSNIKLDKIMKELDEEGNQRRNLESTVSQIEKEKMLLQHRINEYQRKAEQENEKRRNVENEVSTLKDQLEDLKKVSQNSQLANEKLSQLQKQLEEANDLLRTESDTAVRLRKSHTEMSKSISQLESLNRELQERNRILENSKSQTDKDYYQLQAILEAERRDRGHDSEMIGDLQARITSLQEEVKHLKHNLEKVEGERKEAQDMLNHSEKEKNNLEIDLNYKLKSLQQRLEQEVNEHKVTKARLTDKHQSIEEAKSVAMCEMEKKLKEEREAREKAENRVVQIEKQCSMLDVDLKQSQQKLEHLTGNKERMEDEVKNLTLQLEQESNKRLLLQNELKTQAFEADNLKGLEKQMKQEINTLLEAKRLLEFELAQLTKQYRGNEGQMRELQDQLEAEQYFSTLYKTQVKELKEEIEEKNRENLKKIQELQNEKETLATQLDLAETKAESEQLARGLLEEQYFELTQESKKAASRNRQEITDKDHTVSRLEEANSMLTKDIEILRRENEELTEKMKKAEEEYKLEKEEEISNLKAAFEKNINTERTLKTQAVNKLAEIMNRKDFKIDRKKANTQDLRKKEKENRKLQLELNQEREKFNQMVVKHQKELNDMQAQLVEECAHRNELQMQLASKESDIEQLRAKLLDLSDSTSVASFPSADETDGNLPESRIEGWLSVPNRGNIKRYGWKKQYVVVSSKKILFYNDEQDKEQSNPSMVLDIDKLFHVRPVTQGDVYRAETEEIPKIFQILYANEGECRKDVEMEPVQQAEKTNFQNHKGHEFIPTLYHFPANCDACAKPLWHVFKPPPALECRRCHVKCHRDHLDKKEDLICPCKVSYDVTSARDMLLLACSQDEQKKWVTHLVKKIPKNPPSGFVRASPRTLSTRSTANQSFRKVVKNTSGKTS
Test [7] addresses Cyclin-dependent kinase 5 (Homo sapiens) (UniProt Q00535). Put plainly: Residual activity of CDK5 at 10 uM in presence of 100 uM ATP relative to control.
The target in test [8] is Ribosomal protein S6 kinase alpha-5 (Homo sapiens) (UniProt O75582). The experiment in a line: Residual activity of MSK1 at 10 uM in presence of 100 uM ATP relative to control.
Chain of Ribosomal protein S6 kinase alpha-5 (Homo sapiens) (O75582 whole entry, looked up): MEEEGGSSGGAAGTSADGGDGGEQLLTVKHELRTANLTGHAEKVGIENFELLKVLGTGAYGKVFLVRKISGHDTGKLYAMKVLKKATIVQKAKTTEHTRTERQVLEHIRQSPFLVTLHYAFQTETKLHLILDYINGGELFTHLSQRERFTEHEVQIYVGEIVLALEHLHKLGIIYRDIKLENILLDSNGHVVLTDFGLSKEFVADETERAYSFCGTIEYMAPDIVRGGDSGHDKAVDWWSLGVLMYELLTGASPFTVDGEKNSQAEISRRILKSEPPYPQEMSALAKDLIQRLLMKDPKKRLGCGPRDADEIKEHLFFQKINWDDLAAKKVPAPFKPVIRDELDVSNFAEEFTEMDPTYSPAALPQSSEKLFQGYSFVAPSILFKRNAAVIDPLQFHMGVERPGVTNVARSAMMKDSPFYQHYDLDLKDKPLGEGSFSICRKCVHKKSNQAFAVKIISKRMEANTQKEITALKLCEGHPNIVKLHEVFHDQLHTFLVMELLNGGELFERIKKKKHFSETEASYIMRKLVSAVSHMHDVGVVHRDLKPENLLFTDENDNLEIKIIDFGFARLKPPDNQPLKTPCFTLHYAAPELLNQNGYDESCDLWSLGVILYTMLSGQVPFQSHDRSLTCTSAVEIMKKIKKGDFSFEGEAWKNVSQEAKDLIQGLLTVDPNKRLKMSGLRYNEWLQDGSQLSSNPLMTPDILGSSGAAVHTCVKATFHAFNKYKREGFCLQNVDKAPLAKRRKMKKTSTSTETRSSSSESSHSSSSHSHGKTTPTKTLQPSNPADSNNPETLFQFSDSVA
Test [9] has as its target Mitogen-activated protein kinase 10 (Homo sapiens) (UniProt P53779). The experiment in a line: Residual activity of JNK3 at 10 uM in presence of 100 uM ATP relative to control.
For test [10], the target named is Glycogen synthase kinase-3 (Homo sapiens) (UniProt P49840+P49841). Put plainly: Residual activity of GSK3 at 10 uM in presence of 100 uM ATP relative to control. Format: protein assay.
Chain of Glycogen synthase kinase-3 (Homo sapiens) (P49840 whole entry, looked up): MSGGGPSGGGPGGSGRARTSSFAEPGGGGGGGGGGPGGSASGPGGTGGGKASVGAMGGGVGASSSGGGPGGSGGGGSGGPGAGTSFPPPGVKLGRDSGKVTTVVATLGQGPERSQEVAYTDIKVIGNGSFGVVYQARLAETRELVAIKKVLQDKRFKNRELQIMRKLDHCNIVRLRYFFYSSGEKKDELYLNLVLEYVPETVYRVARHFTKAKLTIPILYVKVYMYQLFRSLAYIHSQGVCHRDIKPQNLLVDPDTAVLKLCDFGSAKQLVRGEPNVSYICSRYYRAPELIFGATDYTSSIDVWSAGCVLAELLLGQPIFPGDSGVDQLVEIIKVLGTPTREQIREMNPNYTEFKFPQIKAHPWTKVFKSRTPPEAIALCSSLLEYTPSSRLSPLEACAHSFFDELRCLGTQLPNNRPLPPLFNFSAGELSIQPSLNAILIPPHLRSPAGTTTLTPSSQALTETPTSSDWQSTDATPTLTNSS
Chain of Glycogen synthase kinase-3 (Homo sapiens) (P49841 whole entry, looked up): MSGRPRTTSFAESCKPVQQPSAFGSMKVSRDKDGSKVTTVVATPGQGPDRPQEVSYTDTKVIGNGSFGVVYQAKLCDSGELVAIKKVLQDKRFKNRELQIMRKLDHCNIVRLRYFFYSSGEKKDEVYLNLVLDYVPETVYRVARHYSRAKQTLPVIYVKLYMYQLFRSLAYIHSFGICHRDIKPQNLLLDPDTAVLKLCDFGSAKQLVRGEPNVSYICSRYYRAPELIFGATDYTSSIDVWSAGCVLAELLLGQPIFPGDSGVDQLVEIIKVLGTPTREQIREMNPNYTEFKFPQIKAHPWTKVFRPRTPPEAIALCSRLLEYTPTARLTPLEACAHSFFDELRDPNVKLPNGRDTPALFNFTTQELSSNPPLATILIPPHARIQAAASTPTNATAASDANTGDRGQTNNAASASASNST
Test [11] concerns the target T2, Casein kinase II. Put plainly: Binding affinity to human CK2 in presence of ATP. Format: protein-complex assay. In short, it runs like this: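 Ki obtained from Lineweaver-Burk plots of CK2 activity measured at varied ATP and inhibitor concentrations (inhibitor 0 to 0.5 µM). Activity was read by the radiometric phosphocellulose peptide assay.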

T2 sequence (P67870 whole entry): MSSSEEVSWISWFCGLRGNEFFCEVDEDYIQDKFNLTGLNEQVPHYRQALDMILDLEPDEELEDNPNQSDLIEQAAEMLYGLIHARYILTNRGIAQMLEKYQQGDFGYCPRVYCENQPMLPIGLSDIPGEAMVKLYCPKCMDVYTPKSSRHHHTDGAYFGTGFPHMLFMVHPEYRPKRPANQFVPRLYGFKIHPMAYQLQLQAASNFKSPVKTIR
T2 sequence (P68400 whole entry): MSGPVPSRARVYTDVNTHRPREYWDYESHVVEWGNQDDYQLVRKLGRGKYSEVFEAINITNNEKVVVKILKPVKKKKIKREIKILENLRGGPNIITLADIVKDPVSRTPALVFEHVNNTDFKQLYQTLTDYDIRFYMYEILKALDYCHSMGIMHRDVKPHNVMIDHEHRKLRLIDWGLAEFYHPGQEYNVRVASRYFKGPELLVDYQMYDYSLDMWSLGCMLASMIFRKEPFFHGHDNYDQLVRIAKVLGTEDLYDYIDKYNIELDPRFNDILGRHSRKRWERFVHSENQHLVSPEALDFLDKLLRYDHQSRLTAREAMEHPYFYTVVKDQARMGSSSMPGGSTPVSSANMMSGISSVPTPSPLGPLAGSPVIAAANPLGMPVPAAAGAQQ
T2 sequence (P19784 whole entry): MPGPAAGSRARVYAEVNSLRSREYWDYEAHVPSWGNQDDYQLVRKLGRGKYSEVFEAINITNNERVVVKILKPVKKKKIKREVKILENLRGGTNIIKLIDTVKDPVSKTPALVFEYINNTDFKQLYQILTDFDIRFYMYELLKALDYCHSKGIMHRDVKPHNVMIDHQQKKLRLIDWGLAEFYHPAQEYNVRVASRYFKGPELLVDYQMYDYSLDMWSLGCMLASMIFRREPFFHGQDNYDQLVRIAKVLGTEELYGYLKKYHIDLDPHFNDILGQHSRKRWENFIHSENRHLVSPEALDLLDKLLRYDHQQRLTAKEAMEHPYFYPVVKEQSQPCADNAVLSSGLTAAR
Chain of Mitogen-activated protein kinase 10 (Homo sapiens) (P53779 whole entry): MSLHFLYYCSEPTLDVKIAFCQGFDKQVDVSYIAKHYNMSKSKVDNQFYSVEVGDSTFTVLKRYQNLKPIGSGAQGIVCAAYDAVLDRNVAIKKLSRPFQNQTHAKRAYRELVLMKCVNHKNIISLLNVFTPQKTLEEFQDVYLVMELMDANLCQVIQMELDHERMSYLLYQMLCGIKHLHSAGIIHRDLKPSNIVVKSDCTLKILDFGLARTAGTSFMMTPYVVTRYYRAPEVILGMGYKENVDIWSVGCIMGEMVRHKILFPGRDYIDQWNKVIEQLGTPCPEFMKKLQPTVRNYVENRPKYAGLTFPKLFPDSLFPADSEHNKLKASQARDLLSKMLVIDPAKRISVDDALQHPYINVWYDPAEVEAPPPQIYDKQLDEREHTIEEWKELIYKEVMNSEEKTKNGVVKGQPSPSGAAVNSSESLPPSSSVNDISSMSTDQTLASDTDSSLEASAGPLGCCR

`O=C(O)c1cnc2c(C(=O)O)cccc2c1O` returned an Activity in [1] of 73%.
Same read-out and setting: the result for `CN(C)c1ccc2ncc(C(=O)O)c(O)c2c1` reads 75%; that for `COc1cc(OC)c2ncc(C(=O)O)c(O)c2c1`, 99%.
For the compound `O=C(O)c1cnc2cc3c(cc2c1O)OCCO3`, in test [1], the Activity is 81%.
On to `O=C(O)c1c[nH]c2c(Cl)c(Cl)ccc2c1=O`, for which it took 800 nM to reach half-maximal inhibition in test [2] (IC50).
Take `CC(=O)c1ccc2ncc(C(=O)O)c(O)c2c1`: the Activity in test [1] was 100%.
For the compound `O=C(O)c1cnc2cc(C(F)(F)F)ccc2c1O`, the Activity in test [1] was found to be 78%.
The same measure, in the same setting: the result for `Cc1ccc2c(c1)c(=O)c(C(=O)O)cn2C` reads 100%; that for `O=C(O)c1cnc2ccc(Br)cc2c1O`, 76%; that for `O=C(O)c1cnc2c(Br)cccc2c1O`, 42%.
On the same count and under the same terms, in the case of `CCc1cccc2c(O)c(C(=O)O)cnc12` it was 86%; in that of `O=C(O)c1cnc2ccc(F)cc2c1O`, 72%; in that of `O=C(O)c1ccc2c(O)c(C(=O)O)cnc2c1`, 74%.
In turn, `Cc1ccc2ncc(C(=O)O)c(O)c2c1` came in with an Activity in test [1] of 100%.
`CC(C)c1cccc2c(O)c(C(=O)O)cnc12` yielded an Activity in test [1] of 95%.
On to `CCOc1cccc2c(O)c(C(=O)O)cnc12`, for which the Activity in test [1] was 103%.
As to `Cc1ccc2c(O)c(C(=O)O)cnc2c1C`, in test [2], the IC50 (as a rule, the concentration that inhibits the measured activity by half) was at least 33000 nM. Also, the Activity in [1] is 56%.
Take `O=C(O)c1cnc2c(F)cccc2c1O`: the Activity in [1] was 70%.
In turn, `O=C(O)c1cnc2c(Cl)c(Cl)ccc2c1O` returned an Activity in test [1] of 12.5%.
In test [1], `Cc1ccc(C)c2c(O)c(C(=O)O)cnc12` returned an Activity of 32%.
`O=C(O)c1cnc2ccc(Oc3ccccc3)cc2c1O` showed an Activity in test [1] of 89%.
As to `O=C(O)c1cnc2c(Cl)cc(Cl)c(Cl)c2c1O`, the Activity in test [3] is 35%; in test [4], 87%; in [5] it was 11%; in test [6] it was 85%; in test [7] it was over 50%; in test [8], 71%. The Activity in test [9] is 74%; in [10], over 50%; in [1] it was 2.6%. Also, 300 nM corresponded to half-maximal inhibition in test [2] (IC50). Besides, the Ki (as a rule, the equilibrium dissociation constant of an inhibitor or competing ligand from its target) in test [11] stood at 60 nM.
`COc1ccc2ncc(C(=O)O)c(O)c2c1` yielded an Activity in test [1] of 101%.
Still for that read-out and setting: in the case of `O=C(O)c1cnc2ccc(I)cc2c1O` it was 85%; in that of `CCOc1ccc2ncc(C(=O)O)c(O)c2c1`, 107%.
Compound `O=C(O)c1cnc2c(Cl)cc(Cl)cc2c1O` returned an Activity in [1] of 64%.
Take `Cc1cc(C)c2ncc(C(=O)O)c(O)c2c1`: in [1], the Activity came to 63%.
The compound `O=C(O)c1cnc2ccc(Cl)cc2c1O` gave an Activity in test [1] of 75%.
On the same count and under the same terms, the result for `CCCCc1ccc2ncc(C(=O)O)c(O)c2c1` reads 87%.
Take `Cn1cc(C(=O)O)c(=O)c2ccccc21`: the Activity in [1] is 106%.
The compound `O=C(O)c1cnc2ccccc2c1O` returned an Activity in [1] of 103%.
Same read-out and setting: in the case of `CC(C)Oc1cccc2c(O)c(C(=O)O)cnc12` it was 93%.
Turning to `O=C(O)c1cnc2c(ccc3ccccc32)c1O`, the Activity is 85% in [3]; 80% in test [4]; 25% in test [5]; 78% in test [6]; over 50% in test [7]; 89% in test [8]. Also, the Activity in test [9] is 81%; in [10] it was over 50%; in test [1], 4.5%. The same compound returned an IC50 in test [2] of 1000 nM. Moreover, the Ki in test [11] turned out to be 280 nM.
Compound `CCCOc1ccc2ncc(C(=O)O)c(O)c2c1` showed an Activity in test [1] of 80%.
For the compound `O=C(O)c1cnc2cc(Cl)cc(Cl)c2c1O`, the Activity in test [1] was determined as 70%.
For `Cc1cc(C)c2c(c1)c(=O)c(C(=O)O)cn2C`, the Activity in test [1] was 102%.
The same measure, in the same setting: the result for `CC1COc2c(F)c(F)cc3c(=O)c(C(=O)O)cn1c23` (stereo not given) reads 88%.
Turning to `Cc1c(Cl)ccc2c(O)c(C(=O)O)cnc12`, in test [2], the IC50 came to 2000 nM. Moreover, the Activity in [1] is 15%.
In [1], `COc1cccc2c(O)c(C(=O)O)cnc12` gave an Activity of 92%.
In [1], `CC1COc2c(N3CCN(C)CC3)c(F)cc3c(=O)c(C(=O)O)cn1c23` (stereo not given) had an Activity of 100%.
The same measure, in the same setting: the result for `O=C(O)c1ccc2ncc(C(=O)O)c(O)c2c1` reads 91%.
Still for that read-out and setting: in the case of `Cc1cccc2c(O)c(C(=O)O)cnc12` it was 74%; in that of `O=C(O)c1cnc2c(Cl)cccc2c1O`, 37%.
